Active and inactive are the calls of the source.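 The calls were made as follows, unless noted: active = viability loss from added drug above about 55%, and viability with drug at most 40%, in both replicates (limit read from the data, passing the limit was not always enough); inconclusive = both conditions met in only one replicate; inactive = neither replicate meets both conditions.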

Test [1] is described as follows: reduced viability of SK-BR-3 breast cancer cells – cell-based, 24 h, human, pilot screen (AID 572;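 active = viability at or below 10% of carrier control in both of two separate runs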;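 also: compound exposure lasted between 18 and 24 h rather than exactly 24 h; 100% = carrier-treated control wells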). The following applies: SK-BR-3 viability, CellTiter-Glo luminescence, at 10 µM, stronger effect = lower value. On the technique in general: In ATP-based viability assays light output follows the ATP content of the culture.
Test [2] can be described thus: HUVEC growth inhibition – cell-based, human, primary screen (AID 575;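 active = viability at or below 30% in both replicate assays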;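 also: 100% = median of untreated cell wells with 0.1% DMSO on each plate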). The following applies: HUVEC proliferation, CellTiter-Glo luminescence, 72 h; at 10 µM; stronger effect = lower value. The gist of the method: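 Test system – primary HUVEC, no more than 12 passages · Dosing – one dose, 10 µM final, 0.1% DMSO · Times – 72 h treatment at 37 °C · Measured by – ATP-based CellTiter-Glo luminescent read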

A short description of test [3]: H69AR cell proliferation blockers – human, duplicate replicates, primary screen (AID 580;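 active = viability at or under a set limit in both replicates, limit being median viability minus 3 SD, cut at about 48% in these data, passing the limit was not always enough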;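 also: 100% = mean luminescence of untreated wells and 0% = no signal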). The following applies: H69AR lung tumor cells viability, ATP luminescence, 72 h; at 10 µM; stronger effect = lower value.
A short description of test [4]: MRP1 drug-resistance reversers in H69AR cells – cell-based, doxorubicin co-treatment, pilot screen (AID 601). The following applies: CellTiter-Glo, 72 h, at 10 µM; for differential viability (reversal): stronger effect = higher value.
A short description of test [5]: yeast transport mutant growth inhibition pilot in 384-well plates, post-Golgi transport modulator project (AID 636; in the data active = inhibition above about 31%). The following applies: absorbance 615 nm, about 18 h, stronger effect = higher value.
The nature of test [6]: growth suppression of yeast trafficking mutant, preliminary HTS, modulators of trafficking downstream of Golgi apparatus project, 1536-format plate, OD 615 nm (AID 637; in the data active = inhibition above about 30%). The following applies: yeast transport mutant growth, absorbance 615 nm, 18 h; stronger effect = higher value.
Setting [7] is: H69AR cells + 2 uM doxorubicin, measured here: viability with 2 uM doxorubicin, stronger effect = lower value.
Where [8] appears, read: H69AR cells, compound alone cytotoxicity.

In general, viability refers to a read-out of living cells in per cent, often relative to untreated cells. The inhibition is the change of the read-out against control, counted positive when it falls. Consider `CC(=O)[C@H]1[C@H](C#N)C[C@H]2[C@@H]3CC=C4C[C@@H](O)CC[C@]4(C)[C@H]3CC[C@@]21C`, for which the viability was 136% (inactive) in test [1]; 103% (inactive) in test [2]; 87% (inactive) in test [3]; 85.2% in test [4] (setting [7]); 87% in test [4] (setting [8]). For the same compound, in test [4] (H69AR cells + 2 uM doxorubicin), the differential viability (reversal) was 1.78% (inactive). Moreover, the inhibition is -2.73% (inactive) in test [5] and 7.33% (inactive) in test [6].
With `C/C=C(\CS(=O)(=O)c1ccccc1)S(=O)(=O)c1ccccc1`, the viability in test [1] was 110% (inactive); in test [2], 85.1% (inactive); in test [3], 6.84% (active); in test [4] (setting [7]), 7.22%; in test [4] (setting [8]), 6.84%. In addition, the differential viability (reversal) in test [4] (H69AR cells + 2 uM doxorubicin) is -0.38% (inactive). Moreover, the values for the inhibition in test [5] and in test [6] were -0.91% (inactive) and -4.26% (inactive), respectively.
Turning to `Cc1cc(=O)n2nc(N3CCCC(C(=O)N4CCc5ccccc54)C3)sc2n1` (centres undefined), the viability in test [1] is 82% (inactive); in test [2] it was 87.1% (inactive); in test [3] it was 85.8% (inactive); in test [4] (setting [7]), 88.7%; in test [4] (setting [8]) it was 85.8%. Besides, the differential viability (reversal) in test [4] (H69AR cells + 2 uM doxorubicin) is -2.83% (inactive). Further, the inhibition was -6.76% (inactive) in test [5] and 1.64% (inactive) in test [6].
On to `COC(=O)C1(C)NC(c2cccs2)C2C(=O)N(c3ccccc3F)C(=O)C21` (centres undefined), for which the viability in test [1] was 80% (inactive); in test [2] it was 96.3% (inactive); in test [3], 99.3% (inactive); in test [4] (setting [7]), 94.4%; in test [4] (setting [8]), 99.3%. Also, the differential viability (reversal) in test [4] (H69AR cells + 2 uM doxorubicin) is 4.93% (inactive). Further, the inhibition is -0.27% (inactive) in test [5] and -0.48% (inactive) in test [6].
As for `O=C(NCCCN1CCOCC1)c1cc(-c2ccc(Cl)cc2)on1`, the viability is 88% (inactive) in test [1]; 103% (inactive) in test [2]; 94.1% (inactive) in test [3]; 78.2% in test [4] (setting [7]); 94.1% in test [4] (setting [8]). Further, the differential viability (reversal) in test [4] (H69AR cells + 2 uM doxorubicin) was 15.9% (inactive). Moreover, the values for the inhibition in test [5] and in test [6] were -6.8% (inactive) and 0.55% (inactive), respectively.
Regarding `Cc1ccc(-n2c(N)c(C(N)=O)sc2=S)cc1`, the viability in test [1] was 87% (inactive); in test [2], 112% (inactive); in test [3], 87.9% (inactive); in test [4] (setting [7]), 88.3%; in test [4] (setting [8]), 87.9%. Besides, the differential viability (reversal) in test [4] (H69AR cells + 2 uM doxorubicin) is -0.38% (inactive). Moreover, the inhibition in test [5] is -3.24% (inactive); in test [6], 0.73% (inactive).
Take `Cc1oncc1C(=O)Nc1ccc(C(F)(F)F)cc1`: the viability was 87% (inactive) in test [1]; 69.8% (inactive) in test [2]; 97.2% (inactive) in test [3]; 87.8% in test [4] (setting [7]); 97.2% in test [4] (setting [8]). In addition, the differential viability (reversal) in test [4] (H69AR cells + 2 uM doxorubicin) is 9.38% (inactive). The inhibition in test [5] was -1.69% (inactive); in test [6], -0.83% (inactive).
Regarding `O=C(NC1CC1)c1ccc(S(=O)(=O)NCC2CCCCC2)cc1`, the viability in test [1] is 112% (inactive); in test [2], 79.4% (inactive); in test [3], 102% (inactive); in test [4] (setting [7]), 97%; in test [4] (setting [8]) it was 102%. In test [4] (H69AR cells + 2 uM doxorubicin), the differential viability (reversal) was 5.06% (inactive). For the same compound, the values for the inhibition in test [5] and in test [6] were -6.85% (inactive) and -0.32% (inactive), respectively.
Consider `O=C(NCCN1CCOCC1)NC1(C(F)(F)F)Oc2ccc(Cl)cc2O1` (centres undefined), for which the viability is 107% (inactive) in test [1]; 57.1% (inactive) in test [2]; 22.6% (active) in test [3]; 39.5% in test [4] (setting [7]); 22.6% in test [4] (setting [8]). Besides, the differential viability (reversal) in test [4] (H69AR cells + 2 uM doxorubicin) was -16.8% (inactive). Further, the figures for the inhibition in test [5] and in test [6] were -7.53% (inactive) and 0% (inactive), respectively.
For the compound `COc1cccc(-c2cc(C(=O)Nc3c(C)nn(Cc4ccccc4)c3C)no2)c1`, the viability in test [1] is 158% (inactive); in test [2], 82.6% (inactive); in test [3], 98.2% (inactive); in test [4] (setting [7]), 89.5%; in test [4] (setting [8]), 98.2%. Further, the differential viability (reversal) in test [4] (H69AR cells + 2 uM doxorubicin) was 8.66% (inactive). In addition, the inhibition in test [5] was -5.81% (inactive); in test [6] it was -7.33% (inactive).
On to `CCCCn1nnnc1NCc1cccs1`, for which the viability was 98% (inactive) in test [1]; 97% (inactive) in test [2]; 99.2% (inactive) in test [3]; 84.8% in test [4] (setting [7]); 99.2% in test [4] (setting [8]). The differential viability (reversal) in test [4] (H69AR cells + 2 uM doxorubicin) was 14.4% (inactive). For the same compound, the results for the inhibition in test [5] and in test [6] were -6.49% (inactive) and -0.33% (inactive), respectively.
Take `CCOC(=O)CSC1=C(C#N)C(c2ccc3c(c2)OCO3)CC(=O)N1` (centres undefined): the viability in test [1] was 90% (inactive); in test [2] it was 73.1% (inactive); in test [3] it was 13.1% (active); in test [4] (setting [7]) it was 65.5%; in test [4] (setting [8]), 13.1%. For the same compound, the differential viability (reversal) in test [4] (H69AR cells + 2 uM doxorubicin) was -52.4% (inactive). Besides, the inhibition in test [5] was -5.41% (inactive); in test [6], -2.36% (inactive).
For `CCOC(=O)C1CCN(C(=O)COc2ccc(S(=O)(=O)NC(C)C)cc2Cl)CC1`, the viability was 99.5% (inactive) in test [1]; 100% (inactive) in test [2]; 90.4% (inactive) in test [3]; 106% in test [4] (setting [7]); 90.4% in test [4] (setting [8]). Besides, in test [4] (H69AR cells + 2 uM doxorubicin), the differential viability (reversal) was -15.3% (inactive). Besides, the inhibition in test [5] was 0.66% (inactive); in test [6], 24.5% (inactive).
For the compound `CC(=O)Nc1ccc(NC(=O)Cn2cnc3c(cnn3C(C)(C)C)c2=O)cc1`, the viability in test [1] is 101% (inactive); in test [2], 87.9% (inactive); in test [3], 98.9% (inactive); in test [4] (setting [7]) it was 85.1%; in test [4] (setting [8]), 98.9%. Also, in test [4] (H69AR cells + 2 uM doxorubicin), the differential viability (reversal) was 13.8% (inactive). Moreover, the inhibition was -5.47% (inactive) in test [5] and 3.27% (inactive) in test [6].
As to `CC(=O)Nc1ccc(S(=O)(=O)NCc2csc(-c3cccnc3)n2)cc1`, the viability in test [1] is 97% (inactive); in test [2], 101% (inactive); in test [3], 97.6% (inactive); in test [4] (setting [7]), 102%; in test [4] (setting [8]) it was 97.6%. For the same compound, in test [4] (H69AR cells + 2 uM doxorubicin), the differential viability (reversal) is -4.67% (inactive). Further, the inhibition in test [5] is -1.69% (inactive); in test [6], 1.8% (inactive).
Consider `COc1ccc(CCN2C(=O)CC(N3CCN(S(=O)(=O)c4ccccc4)CC3)C2=O)cc1` (centres undefined), for which the viability in test [1] was 103% (inactive); in test [2], 107% (inactive); in test [3], 96.7% (inactive); in test [4] (setting [7]) it was 106%; in test [4] (setting [8]), 96.7%. In test [4] (H69AR cells + 2 uM doxorubicin), the differential viability (reversal) is -9.06% (inactive). Besides, the inhibition was 2.05% (inactive) in test [5] and -0.36% (inactive) in test [6].
As to `Cc1cccc(N(CC(=O)Nc2ccc(CC#N)cc2)S(C)(=O)=O)c1`, the viability is 108% (inactive) in test [1]; 105% (inactive) in test [2]; 97% (inactive) in test [3]; 86.2% in test [4] (setting [7]); 97% in test [4] (setting [8]). Further, the differential viability (reversal) in test [4] (H69AR cells + 2 uM doxorubicin) was 10.8% (inactive). Also, the inhibition in test [5] was -10.8% (inactive); in test [6], 2.74% (inactive).
Turning to `CCOC(=O)C1CSC(CC(=O)Nc2ccc(Cl)cc2)C(=O)N1` (centres undefined), the viability is 86% (inactive) in test [1]; 111% (inactive) in test [2]; 103% (inactive) in test [3]; 91.4% in test [4] (setting [7]); 103% in test [4] (setting [8]). In addition, in test [4] (H69AR cells + 2 uM doxorubicin), the differential viability (reversal) was 11.6% (inactive). Also, the values for the inhibition in test [5] and in test [6] were 0% (inactive) and -3.64% (inactive), respectively.

The values above are taken from PubChem BioAssay.
